ChEMBL document CHEMBL3856209, “Novel pyrazolopyridine derivatives as potential angiogenesis inhibitors: Synthesis, biological evaluation and transcriptome-based mechanistic analysis” (Eur J Med Chem, 2016)
Activity calls are given as the source filed them. The rule behind the calls is not given here.

Key:
HUVEC [1] = experiment: Effect on RNA28S5 gene expression in serum-starved HUVEC after 24 hrs by microarray analysis relative to control; type: functional, Homo sapiens
Outline: (§1)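 Serum-starved confluent HUVEC (pooled from 3–5 donors, passage ≤4) were treated with 2 μM compound or vehicle in 2.5% FBS for 6 h or 24 h, and total RNA was isolated. Hybridization was on Illumina Human-HT12. Data were processed with bgAdjust, vst and rsn normalization. Changes versus DMSO were called by moderated paired t-test at p < 0.05 and |log2 fold change| > 0.5.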

HUVEC [2] = experiment: Effect on RNVU1-18 gene expression in serum-starved HUVEC after 24 hrs by microarray analysis relative to control; type: functional, Homo sapiens
Outline: (§2)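 Confluent serum-starved HUVEC (primary, pooled from 3–5 donors, passage ≤4) treated with 2 μM compound or DMSO vehicle in 2.5% FBS for 6 h or 24 h. Total RNA hybridized to Illumina Human-HT12 arrays, background-corrected, vst-transformed and rsn-normalized. Differential expression versus DMSO by moderated paired t-test (p < 0.05, |log2 fold change| > 0.5).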

HUVEC [3] = experiment: Effect on SPC24 gene expression in serum-starved HUVEC after 24 hrs by microarray analysis relative to control; type: functional, Homo sapiens; outline: as §2
HUVEC [4] = experiment: Effect on MSMP gene expression in serum-starved HUVEC after 6 hrs by microarray analysis relative to control; type: functional, Homo sapiens; outline: as §1
HUVEC [5] = experiment: Effect on ASPM gene expression in serum-starved HUVEC after 24 hrs by microarray analysis relative to control; type: functional, Homo sapiens
Outline: (§3)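 Serum-starved confluent HUVEC treated with 2 μM compound or DMSO in 2.5% FBS for 6 h or 24 h; RNA hybridized to Illumina Human-HT12 arrays. Data background-corrected, vst-transformed and rsn-normalized. Differential probes called by moderated paired t-test (limma) at p < 0.05 and log2 fold change >|0.5| vs DMSO.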

HUVEC [6] = experiment: Effect on RNVU1-7 gene expression in serum-starved HUVEC after 6 hrs by microarray analysis relative to control; type: functional, Homo sapiens; outline: as §2
HUVEC [7] = experiment: Effect on PTTG1 gene expression in serum-starved HUVEC after 6 hrs by microarray analysis relative to control; type: functional, Homo sapiens; outline: as §1
HUVEC [8] = experiment: Effect on UBE2C gene expression in serum-starved HUVEC after 6 hrs by microarray analysis relative to control; type: functional, Homo sapiens; outline: as §2
HUVEC [9] = experiment: Effect on KIF20A gene expression in serum-starved HUVEC after 6 hrs by microarray analysis relative to control; type: functional, Homo sapiens
Outline: (§4)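 Confluent, serum-starved HUVEC (pooled from 3–5 donors, passage ≤4) treated with 2 μM compound or vehicle with 2.5% FBS for 6 h or 24 h. Total RNA hybridized to Illumina Human-HT12 arrays. Data were background-corrected, vst-transformed and rsn-normalized. Hits called by moderated paired t-test versus DMSO-treated cells, p < 0.05 and log2 fold change >|0.5|.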

HUVEC [10] = experiment: Effect on UBE2C gene expression in serum-starved HUVEC after 24 hrs by microarray analysis relative to control; type: functional, Homo sapiens; outline: as §2
HUVEC [11] = experiment: Effect on CDC20 gene expression in serum-starved HUVEC after 24 hrs by microarray analysis relative to control; type: functional, Homo sapiens; outline: as §3
HUVEC [12] = experiment: Effect on ZWINT gene expression in serum-starved HUVEC after 6 hrs by microarray analysis relative to control; type: functional, Homo sapiens; outline: as §1
HUVEC [13] = experiment: Effect on CALD1 gene expression in serum-starved HUVEC after 6 hrs by microarray analysis relative to control; type: functional, Homo sapiens; outline: as §3
HUVEC [14] = experiment: Effect on KIFC1 gene expression in serum-starved HUVEC after 24 hrs by microarray analysis relative to control; type: functional, Homo sapiens; outline: as §1
HUVEC [15] = experiment: Effect on PTTG3P gene expression in serum-starved HUVEC after 24 hrs by microarray analysis relative to control; type: functional, Homo sapiens; outline: as §1
Lewis lung carcinoma = experiment: Antitumor activity against mouse LLC cells allografted in C57BL/6 mouse assessed as tumor growth inhibition at 0.2 mg/kg, ip administered thrice a week for 2 weeks starting 24 hrs before tumor implantation measured every other day of compound dosing by electronic caliper-based method; type: functional, organism-based
Outline: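 Male 6–8 week C57BL/6 mice (groups of 5–6) inoculated sc in the right flank with 5×10^5 LLC cells. Compound (0.2 mg/kg) or DMSO vehicle given ip thrice weekly for 2 weeks, starting 24 h before implantation. Tumors measured by caliper every other day. At end-point, anti-CD31 IHC (1:100) of tumor sections, with immunoreactive cells counted in six high-power fields.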

HUVEC (Homo sapiens) [16] = experiment: Antiproliferative activity against human HUVEC cells assessed as decrease in VEGF-165-induced cell growth at 0.5 to 2 uM after 24 to 48 hrs by MTT assay
HUVEC [17] = experiment: Effect on PTTG1 gene expression in serum-starved HUVEC after 24 hrs by microarray analysis relative to control; type: functional, Homo sapiens; outline: as §2
HUVEC [18] = experiment: Effect on RNVU1-7 gene expression in serum-starved HUVEC after 24 hrs by microarray analysis relative to control; type: functional, Homo sapiens; outline: as §2
HUVEC [19] = experiment: Effect on BIRC5 gene expression in serum-starved HUVEC after 24 hrs by microarray analysis relative to control; type: functional, Homo sapiens; outline: as §3
HUVEC [20] = experiment: Effect on RNVU1-18 gene expression in serum-starved HUVEC after 6 hrs by microarray analysis relative to control; type: functional, Homo sapiens; outline: as §1
HUVEC (Homo sapiens) [21] = experiment: Antiproliferative activity against human HUVEC cells assessed as decrease in VEGF-165-induced cell growth at 0.5 to 2 uM after 24 to 48 hrs by CyQUANT cell proliferation assay
HUVEC [22] = experiment: Effect on RNU1-3 gene expression in serum-starved HUVEC after 6 hrs by microarray analysis relative to control; type: functional, Homo sapiens; outline: as §1
HUVEC [23] = experiment: Effect on DLC1 gene expression in serum-starved HUVEC after 6 hrs by microarray analysis relative to control; type: functional, Homo sapiens; outline: as §4
HUVEC [24] = experiment: Effect on CALD1 gene expression in serum-starved HUVEC after 24 hrs by microarray analysis relative to control; type: functional, Homo sapiens; outline: as §3
HUVEC [25] = experiment: Effect on ERAP2 gene expression in serum-starved HUVEC after 6 hrs by microarray analysis relative to control; type: functional, Homo sapiens; outline: as §4
HUVEC [26] = experiment: Effect on GNG12 gene expression in serum-starved HUVEC after 6 hrs by microarray analysis relative to control; type: functional, Homo sapiens; outline: as §4
HUVEC [27] = experiment: Effect on ERAP2 gene expression in serum-starved HUVEC after 24 hrs by microarray analysis relative to control; type: functional, Homo sapiens; outline: as §4
HUVEC [28] = experiment: Effect on DLC1 gene expression in serum-starved HUVEC after 24 hrs by microarray analysis relative to control; type: functional, Homo sapiens; outline: as §4
HUVEC [29] = experiment: Effect on KIFC1 gene expression in serum-starved HUVEC after 6 hrs by microarray analysis relative to control; type: functional, Homo sapiens; outline: as §1
HUVEC [30] = experiment: Effect on PTTG3P gene expression in serum-starved HUVEC after 6 hrs by microarray analysis relative to control; type: functional, Homo sapiens; outline: as §2
HUVEC [31] = experiment: Effect on MSMP gene expression in serum-starved HUVEC after 24 hrs by microarray analysis relative to control; type: functional, Homo sapiens; outline: as §1
HUVEC [32] = experiment: Effect on DLGAP5 gene expression in serum-starved HUVEC after 24 hrs by microarray analysis relative to control; type: functional, Homo sapiens; outline: as §4
HUVEC [33] = experiment: Effect on DLGAP5 gene expression in serum-starved HUVEC after 6 hrs by microarray analysis relative to control; type: functional, Homo sapiens; outline: as §4
HUVEC [34] = experiment: Effect on MMP1 gene expression in serum-starved HUVEC after 24 hrs by microarray analysis relative to control; type: functional, Homo sapiens; outline: as §1

SMILES	log2FC (HUVEC [1])	log2FC (HUVEC [2])	log2FC (HUVEC [3])	log2FC (HUVEC [4])	log2FC (HUVEC [5])	log2FC (HUVEC [6])	log2FC (HUVEC [7])	log2FC (HUVEC [8])	log2FC (HUVEC [9])	log2FC (HUVEC [10])	log2FC (HUVEC [11])	log2FC (HUVEC [12])	fold change (FC) (HUVEC [13])	log2FC (HUVEC [14])	log2FC (HUVEC [15])	TGI (Lewis lung carcinoma)	Activity (HUVEC (Homo sapiens) [16])	log2FC (HUVEC [17])	log2FC (HUVEC [18])	log2FC (HUVEC [22])	further results
COc1ccc(Cn2nc(-c3ccccc3)c3cc(Cl)nc(N4CCNCC4)c32)cc1	0.141	-0.1577	-0.732	-0.0237	-0.5316	-0.5056	-0.1057	-0.1374	-0.1005	-0.5278	-0.6535	0.1395	0.5218	-0.5682	-0.5735	Active	Active	-0.6261	-0.1037	-0.5393	log2FC (HUVEC [19]): -0.6034; log2FC (HUVEC [20]): -0.6107; Activity (HUVEC (Homo sapiens) [21]): Active; log2FC (HUVEC [23]): 0.5758; log2FC (HUVEC [24]): 0.263; fold change (FC) (HUVEC [25]): 0.5171; fold change (FC) (HUVEC [26]): 0.5853; log2FC (HUVEC [27]): 0.2703; log2FC (HUVEC [28]): -0.0926; fold change (FC) (HUVEC [29]): 0.0022; log2FC (HUVEC [30]): -0.1207; log2FC (HUVEC [31]): -0.6932
COc1ccc(Cn2nc(-c3ccccc3)c3cc(Nc4ccc(N5CCN(C)CC5)cc4)nc(N4CCNCC4)c32)cc1	0.4902			-0.0154					-0.0473							Active				-0.5169	log2FC (HUVEC [32]): -0.516; log2FC (HUVEC [33]): 0.2579; log2FC (HUVEC [23]): 0.3681; log2FC (HUVEC [26]): 0.6358; log2FC (HUVEC [28]): 0.5215; log2FC (HUVEC [34]): -0.646; log2FC (HUVEC [31]): -0.652
COc1ccc(Cn2nc(-c3ccccc3)c3cc(Nc4ccc(N5CCN(C)CC5)cc4)nc(N4CCN(C)CC4)c32)cc1		-0.0118	-0.7666		-0.6736	-0.536	-0.1804	-0.2671	-0.1216	-0.9349	-0.9562	-0.3223	0.5101	-0.6872	-0.5177	Active	Active	-0.8594	0.1142	-0.5806	log2FC (HUVEC [19]): -0.6896; log2FC (HUVEC [32]): -0.8206; fold change (FC) (HUVEC [33]): 0.1107; log2FC (HUVEC [20]): -0.6156; Activity (HUVEC (Homo sapiens) [21]): Active; log2FC (HUVEC [24]): 0.0259; fold change (FC) (HUVEC [25]): 0.5068; log2FC (HUVEC [27]): 0.0121; fold change (FC) (HUVEC [29]): -0.2068; log2FC (HUVEC [34]): 0.5814; log2FC (HUVEC [30]): -0.2702
